This is an account of results in ChEMBL document CHEMBL2086368, “Sulfonilamidothiopyrimidone and thiopyrimidone derivatives as selective COX-2 inhibitors: synthesis, biological evaluation, and docking studies” (Eur J Med Chem, 2012).

Calls of active or inactive are those of the source. No cut-off for these calls is given here. Bounds are passed on as bounds.

The test system of data set [1] is PBL. In words: Cytotoxicity against IL2-stimulated human PBL assessed as cell death at 10 uM after 24 hrs by MTT assay. It counts as cell-based. The essentials:
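IL-2-treated human PBLs given 1, 10 or 50 (micromolar) test agent for 24 h. Viability read by MTT (0.15 mg/ml, 4 h, 37 °C) reduction to formazan, absorbance at 570 nm with 655 nm reference. DMSO served as cell-death control.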

In data set [2] the target is T1, Prostaglandin G/H synthase 2 (Homo sapiens) (UniProt P35354).
T1 sequence (whole entry): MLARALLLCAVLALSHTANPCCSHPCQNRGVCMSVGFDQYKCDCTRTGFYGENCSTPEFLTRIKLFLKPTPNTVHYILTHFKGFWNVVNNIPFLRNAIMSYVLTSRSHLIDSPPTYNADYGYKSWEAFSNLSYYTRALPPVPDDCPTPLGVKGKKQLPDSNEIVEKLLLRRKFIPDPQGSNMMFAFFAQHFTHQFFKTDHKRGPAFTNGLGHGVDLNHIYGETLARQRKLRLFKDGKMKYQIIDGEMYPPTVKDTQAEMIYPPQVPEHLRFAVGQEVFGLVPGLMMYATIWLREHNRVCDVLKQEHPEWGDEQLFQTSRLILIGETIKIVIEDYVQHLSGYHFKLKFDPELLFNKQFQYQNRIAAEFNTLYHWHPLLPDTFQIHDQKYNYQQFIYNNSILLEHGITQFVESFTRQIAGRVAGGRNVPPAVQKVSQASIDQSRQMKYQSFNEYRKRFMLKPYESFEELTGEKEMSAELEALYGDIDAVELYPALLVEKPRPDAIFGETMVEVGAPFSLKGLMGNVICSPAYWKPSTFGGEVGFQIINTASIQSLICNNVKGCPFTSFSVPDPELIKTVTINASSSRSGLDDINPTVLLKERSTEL
In words: Increase of COX2-mediated PGE2 production in PMA-Ion-stimulated human PBL at 10 uM after 24 hrs by ELISA. For orientation: ELISA stands for enzyme-linked immunosorbent assay.

The target of data set [3] is T1, Prostaglandin G/H synthase 2 (Homo sapiens). In words: Increase of COX2-mediated PGE2 production in PMA-Ion-stimulated human PBL at 10 uM after 24 hrs by ELISA relative to control.
Data set [4] has as its system PBL. In words: Inhibition of COX2 expression in PMA-Ion-stimulated human PBL at 10 uM after 20 hrs by Western blot analysis. It counts as functional, cell-based. In outline: (§1)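 PBLs treated with PMA 15 ng/ml plus ionomycin, alone or with inhibitor, for 20 h at 37 °C; NS398 as inhibition control. Lysates quantified by BCA, resolved on 10% SDS-PAGE, semidry-blotted to PVDF, probed with rabbit anti-human COX-2 (1:500) and anti-α-tubulin loading control, ECL detection.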

The test system of data set [5] is PBL. In words: Antiproliferative activity against human PBL assessed as incorporation of BrdU at 10 uM after 2 to 24 hrs. It counts as cell-based. In outline:
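Human PBLs in RPMI 1640 with 10% heat-inactivated FCS, 1% penicillin/streptomycin, 2 mM L-glutamine, stimulated with PHA and 60 U/ml IL-2; exposed to test agent for 24 h at 37 °C, 5% CO2. DNA synthesis read by immunochemical detection of incorporated BrdU after partial DNA denaturation.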

Data set [6] concerns the target T1, Prostaglandin G/H synthase 2 (Homo sapiens). In words: Inhibition of COX2-mediated PGE2 production in PMA-Ion-stimulated human PBL at 10 uM after 24 hrs by ELISA.
In data set [7] the target is Prostaglandin G/H synthase 2 (Ovis aries) (UniProt P79208). The conditions noted are these: at 5 nM.
The test system of data set [8] is PBL. In words: Inhibition of COX2 expression in PMA-Ion-stimulated human PBL at 5 uM after 20 hrs by Western blot analysis. It is filed as functional, cell-based. The essentials: as §1
(A western blot detects proteins with antibodies after separation by electrophoresis.)

Chain of Prostaglandin G/H synthase 2 (Ovis aries) (P79208 whole entry, looked up): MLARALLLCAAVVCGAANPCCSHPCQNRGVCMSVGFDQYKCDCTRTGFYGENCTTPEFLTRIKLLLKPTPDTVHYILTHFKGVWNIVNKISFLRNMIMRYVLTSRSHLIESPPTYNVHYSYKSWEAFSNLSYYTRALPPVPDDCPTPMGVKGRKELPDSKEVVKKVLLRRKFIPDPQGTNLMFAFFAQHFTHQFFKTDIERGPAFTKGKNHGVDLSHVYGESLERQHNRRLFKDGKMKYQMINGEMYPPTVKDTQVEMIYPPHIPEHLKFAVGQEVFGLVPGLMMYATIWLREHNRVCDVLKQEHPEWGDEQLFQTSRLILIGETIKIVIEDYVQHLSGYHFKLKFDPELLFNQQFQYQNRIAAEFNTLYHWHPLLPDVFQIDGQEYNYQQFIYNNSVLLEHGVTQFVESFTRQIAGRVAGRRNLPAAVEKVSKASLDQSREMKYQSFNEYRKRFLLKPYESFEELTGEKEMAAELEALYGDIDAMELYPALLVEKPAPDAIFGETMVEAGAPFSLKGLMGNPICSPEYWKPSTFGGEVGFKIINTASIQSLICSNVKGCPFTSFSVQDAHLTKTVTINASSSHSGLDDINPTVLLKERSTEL

Take `Cc1sc2nc(SC3CCCCC3)n(NS(C)(=O)=O)c(=O)c2c1C`: in the data set with PBL [1], the Activity result is given as “Non-toxic”. Further, the outcome in data set [2] was Active.
As to `CS(=O)(=O)Nn1c(SC2CCCCC2)nc2sc(-c3ccccc3)cc2c1=O`, the Activity entry in the data set with PBL [1] is “Non-toxic”. The fold change (FC) in data set [3] is 2.9.
With `Nn1c(SC(C(=O)O)c2ccccc2)nc2c([nH]c3ccccc32)c1=O` (configuration not stated), in the data set with PBL [1], the Activity result was “Non-toxic”.
Broadly, the inhibition is how much of the control response was suppressed. As to `CS(=O)(=O)Nn1c(Sc2ccc([N+](=O)[O-])cc2)nc2sc(-c3ccccc3)cc2c1=O`, the Activity result in the data set on PBL [1] and in the data set on PBL [5] was “Non-toxic” each time. In addition, the inhibition entry in the data set with PBL [4] is “Active”. The results for the inhibition in data set [6] and in data set [7] were 20% and 50%, respectively.
`CS(=O)(=O)Nn1c(Sc2ccccc2C(=O)O)nc2ccsc2c1=O`: the Activity entry with PBL [1] is listed as “Non-toxic”. In addition, the result in data set [2] was Active.
For the compound `O=c1c2sc3ccccc3c2nc2n1N=C(c1ccccc1)CS2`, the Activity result with PBL [1] was “Non-toxic”. Further, the inhibition result in data set [6] is “inactive”.
With `O=C1Nn2c(nc3c(sc4ccccc43)c2=O)SC1c1ccccc1` (configuration not stated), the Activity result in the data set on PBL [1] is recorded as “Non-toxic”. Further, the outcome in data set [2] was Active.
Consider `CS(=O)(=O)Nn1c(Sc2ccc(F)cc2F)nc2sc(-c3ccccc3)cc2c1=O`, for which the Activity entry with PBL [1] and in the data set with PBL [5] was “Non-toxic” each time. The inhibition result in the data set with PBL [4] was “Active”. The inhibition in data set [6] was > 50%; in data set [7], 50%.
Consider `CS(=O)(=O)Nn1c(Sc2ccccc2[N+](=O)[O-])nc2sc(-c3ccccc3)cc2c1=O`, for which the Activity entry in the data set on PBL [1] and with PBL [5] was “Non-toxic” in each case. For the same compound, the inhibition entry in the data set with PBL [4] is “Active”. Also, the inhibition was 20% in data set [6] and 50% in data set [7].
For `CS(=O)(=O)Nn1c(Sc2ccccc2C(=O)O)nc2sc(-c3ccccc3)cc2c1=O`, the Activity entry with PBL [1] and in the data set with PBL [5] was “Non-toxic” in each case. Moreover, in the data set with PBL [4], the inhibition entry is “Active”. For the same compound, the inhibition in data set [6] turned out to be 20%; in data set [7], 50%.
As for `COc1ccc(C2=Nn3c(nc4sc(-c5ccccc5)cc4c3=O)SC2)cc1`, in the data set on PBL [1], the Activity entry was “Non-toxic”. Also, the inhibition result in data set [6] is “inactive”.
Regarding `CS(=O)(=O)Nc1ccc([N+](=O)[O-])cc1OC1CCCCC1`, in the data set on PBL [8], the inhibition entry is “Active”.
For the compound `CCc1nn2c(=O)c3cc(-c4ccccc4)sc3nc2s1`, in the data set with PBL [1], the Activity result is given as “Non-toxic”.
Still for that read-out and setting: the same measure for `CC(Sc1nc2c(sc3ccccc32)c(=O)n1N)C(=O)O` (configuration not stated): “Non-toxic”; for `CS(=O)(=O)Nn1c(Sc2ccc([N+](=O)[O-])cc2[N+](=O)[O-])nc2sc3c(c2c1=O)CCCC3`: “Non-toxic”.
